{
  "source": "ChEMBL document CHEMBL1938286",
  "about": "“A concise synthesis of viscolin, and its anti-inflammatory effects through the suppression of iNOS, COX-2, ERK phosphorylation and proinflammatory cytokines expressions” (Eur J Med Chem, 2012)",
  "key": {"Mus musculus [1]": {"tested_on": "Mus musculus", "assay": "Antiinflammatory activity in ICR mouse assessed as inhibition of carrageenan-induced hind paw edema at 8 mg/kg, ip measured after 4 hrs", "format": "functional, organism-based", "design": "dose 8 mg/kg"}, "Mus musculus [2]": {"tested_on": "Mus musculus", "assay": "Antiinflammatory activity in ICR mouse assessed as inhibition of carrageenan-induced hind paw edema at 8 mg/kg, ip measured after 5 hrs", "format": "functional, organism-based", "design": "dose 8 mg/kg"}, "Mus musculus [3]": {"tested_on": "Mus musculus", "assay": "Antioxidant activity in carrageenan-stimulated ICR mouse assessed as increase in SOD activity at 8 mg/kg, ip measured after 5 hrs", "format": "functional", "conditions": "route intraperitoneal", "outline": "(§1)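 Male ICR mice (n = 6 per group) received the drug 30 min before intraplantar carrageenan, and paw tissue was taken at the 5th hr. Total SOD was measured by inhibition of cytochrome c reduction, CAT by Aebi's method, and cytosolic GPx by Paglia–Valentine. Activities are in U/mg protein, given as mean ± SEM.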"}, "Mus musculus [4]": {"tested_on": "Mus musculus", "assay": "Antioxidant activity in carrageenan-stimulated ICR mouse assessed as increase in GPx activity at 2 mg/kg, ip measured after 5 hrs", "format": "functional", "conditions": "route intraperitoneal", "outline": "as §1"}, "Mus musculus [5]": {"tested_on": "Mus musculus", "assay": "Antioxidant activity in carrageenan-stimulated ICR mouse assessed as increase in GPx activity at 4 mg/kg, ip measured after 5 hrs", "format": "functional", "conditions": "route intraperitoneal", "outline": "as §1"}, "Mus musculus [6]": {"tested_on": "Mus musculus", "assay": "Antioxidant activity in carrageenan-stimulated ICR mouse assessed as increase in GPx activity at 8 mg/kg, ip measured after 5 hrs", "format": "functional", "conditions": "route intraperitoneal", "outline": "as §1"}, "Mus musculus [7]": {"tested_on": "Mus musculus", "assay": "Down regulation of COX-2 protein expression in carrageenan-stimulated ICR mouse at 8 mg/kg, ip measured after 5 hrs by Western blot analysis", "format": "functional", "conditions": "route intraperitoneal", "outline": "(§2)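 Male ICR mice (18–25 g, n = 6 per group) received intraplantar carrageenan. Paw tissue was taken 5 h after carrageenan. Lysates were made in RIPA buffer and 30 µg protein run on SDS-PAGE/PVDF immunoblot with ECL detection. Band intensities were quantified relative to the carrageenan-alone group across three independent experiments.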"}, "Mus musculus [8]": {"tested_on": "Mus musculus", "assay": "Down regulation of iNOS protein expression in carrageenan-stimulated ICR mouse at 8 mg/kg, ip measured after 5 hrs by Western blot analysis", "format": "functional", "conditions": "route intraperitoneal", "outline": "as §2"}, "Mus musculus [9]": {"tested_on": "Mus musculus", "assay": "Antiinflammatory activity in ICR mouse assessed as decrease in carrageenan-induced inflammatory response at 8 mg/kg, ip measured after 5 hrs", "format": "functional, organism-based", "design": "dose 8 mg/kg", "outline": "(§3)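 Male ICR mice were dosed 30 min before intraplantar carrageenan, and paw biopsies were taken 5 h later. Tissue was fixed in Dietric solution for 1 week at room temperature, dehydrated in graded ethanol and paraffin-embedded. 7-thickness sections were stained with hematoxylin–eosin or Van Gieson and examined by light microscopy.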"}, "Mus musculus [10]": {"tested_on": "Mus musculus", "assay": "Antiinflammatory activity in carrageenan-stimulated ICR mouse assessed as decrease in number of inflammatory cells at 8 mg/kg, ip measured after 5 hrs", "format": "functional, organism-based", "design": "dose 8 mg/kg", "outline": "as §3"}, "Mus musculus [11]": {"tested_on": "Mus musculus", "assay": "Antiinflammatory activity in carrageenan-stimulated ICR mouse assessed as vascular localization of inflammatory cells at 8 mg/kg, ip measured after 5 hrs", "format": "functional, organism-based", "design": "dose 8 mg/kg", "outline": "as §3"}, "Mus musculus [12]": {"tested_on": "Mus musculus", "assay": "Antiinflammatory activity in carrageenan-stimulated ICR mouse assessed as effect on shape of collagen fiber at 8 mg/kg, ip measured after 5 hrs", "format": "functional, organism-based", "design": "dose 8 mg/kg", "outline": "as §3"}, "Mus musculus [13]": {"tested_on": "Mus musculus", "assay": "Antiinflammatory activity in carrageenan-stimulated ICR mouse assessed as decrease in intercellular spaces at 8 mg/kg, ip measured after 5 hrs", "format": "functional, organism-based", "design": "dose 8 mg/kg", "outline": "as §3"}, "Mus musculus [14]": {"tested_on": "Mus musculus", "assay": "Antiinflammatory activity in carrageenan-stimulated ICR mouse assessed as effect on connective tissue damage at 8 mg/kg, ip measured after 5 hrs", "format": "functional, organism-based", "design": "dose 8 mg/kg", "outline": "as §3"}, "Mus musculus [15]": {"tested_on": "Mus musculus", "assay": "Antiinflammatory activity in carrageenan-stimulated ICR mouse assessed as decrease in neutrophil number at 8 mg/kg, ip measured after 5 hrs", "format": "functional, organism-based", "design": "dose 8 mg/kg", "outline": "as §3"}, "Mus musculus [16]": {"tested_on": "Mus musculus", "assay": "Antiinflammatory activity in carrageenan-stimulated ICR mouse assessed as reduction in iNOS immunoreactive cells at 8 mg/kg, ip measured after 5 hrs", "format": "functional, organism-based", "design": "dose 8 mg/kg"}, "Mus musculus [17]": {"tested_on": "Mus musculus", "assay": "Antiinflammatory activity in carrageenan-stimulated ICR mouse assessed as reduction in COX2 immunoreactive cells at 8 mg/kg, ip measured after 5 hrs", "format": "functional, organism-based", "design": "dose 8 mg/kg"}, "Mus musculus [18]": {"tested_on": "Mus musculus", "assay": "Antiinflammatory activity in carrageenan-stimulated ICR mouse assessed as decrease in cellular infiltration to intercellular spaces at 8 mg/kg, ip measured after 5 hrs", "format": "functional, organism-based", "design": "dose 8 mg/kg", "outline": "as §3"}, "RAW264.7 [19]": {"tested_on": "RAW264.7", "assay": "Antiinflammatory activity in mouse RAW264.7 cells assessed as inhibition of LPS-induced PGE2 production administered 1 hr before LPS challenge measured after 24 hrs by ELISA"}, "RAW264.7 [20]": {"tested_on": "RAW264.7", "assay": "Antiinflammatory activity in mouse RAW264.7 cells assessed as inhibition of LPS-induced TNFalpha production administered 1 hr before LPS challenge measured after 24 hrs by ELISA"}, "RAW264.7 [21]": {"tested_on": "RAW264.7", "assay": "Antiinflammatory activity in mouse RAW264.7 cells assessed as inhibition of LPS-induced PGE2 production at 10 uM administered 1 hr before LPS challenge measured after 24 hrs by ELISA"}, "RAW264.7 [22]": {"tested_on": "RAW264.7", "assay": "Antiinflammatory activity in mouse RAW264.7 cells assessed as inhibition of LPS-induced PGE2 production at 20 uM administered 1 hr before LPS challenge measured after 24 hrs by ELISA"}, "RAW264.7 [23]": {"tested_on": "RAW264.7", "assay": "Antiinflammatory activity in mouse RAW264.7 cells assessed as inhibition of LPS-induced TNFalpha production at 5 uM administered 1 hr before LPS challenge measured after 24 hrs by ELISA"}, "RAW264.7 [24]": {"tested_on": "RAW264.7", "assay": "Antiinflammatory activity in mouse RAW264.7 cells assessed as inhibition of LPS-induced TNFalpha production at 10 uM administered 1 hr before LPS challenge measured after 24 hrs by ELISA"}, "RAW264.7 [25]": {"tested_on": "RAW264.7", "assay": "Antiinflammatory activity in mouse RAW264.7 cells assessed as inhibition of LPS-induced TNFalpha production at 20 uM administered 1 hr before LPS challenge measured after 24 hrs by ELISA"}},
  "note": "Calls of active or inactive are those of the source. The calls are words filed in the database; no cut-off is given here.",
  "data": [
    {"smiles": "COc1cc(CCCc2c(OC)cc(O)c(OC)c2OC)ccc1O", "note": "[VISCOLIN]", "values": [
      {"measurement": "Activity", "setting": "Mus musculus [1]", "value": "Active"},
      {"measurement": "Activity", "setting": "Mus musculus [2]", "value": "Active"},
      {"measurement": "Activity", "setting": "Mus musculus [3]", "value": 4.08, "unit": "U/mg"},
      {"measurement": "Activity", "setting": "Mus musculus [4]", "value": 8.64, "unit": "U/mg"},
      {"measurement": "Activity", "setting": "Mus musculus [5]", "value": 10.97, "unit": "U/mg"},
      {"measurement": "Activity", "setting": "Mus musculus [6]", "value": 11.54, "unit": "U/mg"},
      {"measurement": "Activity", "setting": "Mus musculus [7]", "value": 76.2, "unit": "%"},
      {"measurement": "Activity", "setting": "Mus musculus [8]", "value": 63.6, "unit": "%"},
      {"measurement": "Activity", "setting": "Mus musculus [9]", "value": "Active"},
      {"measurement": "Activity", "setting": "Mus musculus [10]", "value": "Active"},
      {"measurement": "Activity", "setting": "Mus musculus [11]", "value": "Active"},
      {"measurement": "Activity", "setting": "Mus musculus [12]", "value": "Active"},
      {"measurement": "Activity", "setting": "Mus musculus [13]", "value": "Active"},
      {"measurement": "Activity", "setting": "Mus musculus [14]", "value": "Active"},
      {"measurement": "Activity", "setting": "Mus musculus [15]", "value": "Active"},
      {"measurement": "Activity", "setting": "Mus musculus [16]", "value": "Active"},
      {"measurement": "Activity", "setting": "Mus musculus [17]", "value": "Active"},
      {"measurement": "Activity", "setting": "Mus musculus [18]", "value": "Active"},
      {"measurement": "IC50", "setting": "RAW264.7 [19]", "value": 14.4, "unit": "µM"},
      {"measurement": "Activity", "setting": "RAW264.7 [20]", "value": "Dose-dependent effect"},
      {"measurement": "IC50", "setting": "RAW264.7 [20]", "value": 17.3, "unit": "µM"},
      {"measurement": "Activity", "setting": "RAW264.7 [21]", "value": "Active"},
      {"measurement": "Activity", "setting": "RAW264.7 [22]", "value": "Active"},
      {"measurement": "Activity", "setting": "RAW264.7 [23]", "value": "Active"},
      {"measurement": "Activity", "setting": "RAW264.7 [24]", "value": "Active"},
      {"measurement": "Activity", "setting": "RAW264.7 [25]", "value": "Active"}
    ]}
  ]
}
